# Screening results deposited in PubChem by The Scripps Research Institute Molecular Screening Center.
# SIAE inh: inhibitors of human sialic acid acetylesterase SIAE. AID 1053197. inhibition, % at 9.66 µM. Q9HAT2. SIAE FP-Rh probe binding, fluorescence polarization. actives 0.69% (n = 370,000);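 active means inhibition above a cutoff: mean of compounds within the control limits plus 3 SD of those, cut at about 17% in these data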
# PRMT1 FP inh: blocks human protein arginine methyltransferase 1; Q99873; recombinant PRMT1, activity-based probe fluorescence polarization; inhibition, % at 2.79 µM; actives 1.3% (n = 370,000); AID 652257;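 active means inhibition above about 21% made by adding two undisclosed values, limit read from the data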
# PAD4 inh: blocks human protein arginine deiminase 4; Q9UM07; recombinant PAD4, RCA probe fluorescence polarization; inhibition, % at 6.36 µM; actives 0.41% (n = 330,000); AID 485272;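 active means percent inhibition above a cutoff equal to the mean of all tested compounds plus 3 SD, cut at about 15% in these data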
# Target sequence (Q9UM07 whole entry, looked up): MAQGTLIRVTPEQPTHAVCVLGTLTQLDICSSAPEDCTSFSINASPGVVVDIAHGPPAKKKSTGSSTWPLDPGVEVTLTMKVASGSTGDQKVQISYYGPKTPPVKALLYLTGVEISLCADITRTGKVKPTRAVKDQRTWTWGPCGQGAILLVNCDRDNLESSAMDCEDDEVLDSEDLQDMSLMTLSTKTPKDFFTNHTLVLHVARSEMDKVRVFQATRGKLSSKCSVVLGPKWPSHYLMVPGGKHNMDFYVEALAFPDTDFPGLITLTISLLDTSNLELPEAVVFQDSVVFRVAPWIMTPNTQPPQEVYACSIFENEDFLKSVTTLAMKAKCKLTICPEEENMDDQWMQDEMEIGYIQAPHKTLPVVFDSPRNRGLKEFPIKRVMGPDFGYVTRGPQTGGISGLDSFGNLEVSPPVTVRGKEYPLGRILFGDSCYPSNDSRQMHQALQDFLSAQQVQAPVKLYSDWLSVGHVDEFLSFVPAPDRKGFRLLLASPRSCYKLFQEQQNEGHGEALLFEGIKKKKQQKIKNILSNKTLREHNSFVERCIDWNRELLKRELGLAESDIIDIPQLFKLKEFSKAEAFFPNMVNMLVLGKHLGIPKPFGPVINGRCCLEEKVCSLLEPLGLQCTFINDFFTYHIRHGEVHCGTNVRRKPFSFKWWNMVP
# RBBP9 inh: human RBBP9 hydrolase inhibition. AID 1515. inhibition, % at 7.94 µM. actives 0.2% (n = 220,000). recombinant RBBP9, FP-Rh probe fluorescence polarization. O75884;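 active means inhibition above the campaign mean of all tested compounds plus 3 SD, cut at about 14% in these data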
#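 Measured by: FP readout at 525/598 nm; material: recombinant human RBBP9; also added: Serine-hydrolase probe FP-Rh, 375 nM pre-mixing; medium: Tris buffer pH 8.0, NaCl, Pluronic; replication: one well per compound; doses: one concentration, 7.94 µM nominal, 0.794% DMSO; timing: preincubation 30 min plus labeling 45 min at 25 °C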
# GSTO1 inh: GSTO1 inhibition, counter-screen for RBBP9 inhibitors; recombinant GSTO1, activity-based probe fluorescence polarization; inhibition, % at 5.96 µM; AID 1974; P78417; actives 1.1% (n = 300,000);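 active means inhibition above the campaign mean inhibition plus 3 SD, cut at about 35% in these data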
# Hits are given with their value; . = inactive; / = no result given; ! = repeats disagree. The list is not random: actives were taken first. Their share in the collection is about 2.7%.
SMILES,SIAE inh,PRMT1 FP inh,PAD4 inh,RBBP9 inh,GSTO1 inh
CC(C)(C)c1ccc(O)c(N=Cc2cc(Br)ccc2O)c1,.,21,.,.,35
CC(Nc1cccc2ccccc12)C(=O)N/N=C/c1ccccn1 (centres undefined),.,25,.,.,.
O=C1N=C(c2ccccc2)S/C1=C\c1cccs1,.,21,.,.,.
Cc1cccc(/C=C/C(=O)c2cc(Br)ccc(=O)c2O)c1,.,37,.,.,35
CC(=O)O[C@@H]1CCC[C@@]2(C(=O)Nc3ccccc32)[C@H]1NC(=O)C(C)C,.,.,/,/,/
COc1ccccc1/C=N/NC(=O)c1cc2c(OC)c(OC)ccc2[nH]1,.,.,/,/,/
CCOc1ccc(C(=O)NC(C(=O)NCCc2ccc(S(N)(=O)=O)cc2)C(C)C)cc1 (centres undefined),.,.,.,/,.
CCn1c(NCc2ccccc2Cl)nc2ccccc21,.,.,.,.,36
Oc1cccc(Nc2c3ccccc3nc3ccccc23)c1,.,.,.,/,.
CCN1C(=O)CC(Sc2ccccc2C(=O)O)C1=O (centres undefined),.,.,.,.,.
COc1cc(/C=C2/C(=O)NN(c3cccc(Cl)c3)C2=O)cc(OC)c1O,.,22,.,/,.
CCOC(=O)C1=C(c2ccccc2)N=c2s/c(=C\c3cc(OC)c(OC)c(OC)c3)c(=O)n2C1c1cccs1 (centres undefined),.,.,.,.,.
CCn1cc(C(=O)O)c(=O)c2cnc(N3CCN(C(=S)NC(=O)c4ccc(OC)cc4)CC3)nc21,17,.,.,/,.
CN(C)c1ccc(C=c2c3ccccc3n3c2c2ccccc2[n+]3C)cc1,17,.,/,/,/
Cc1cc(C(=O)NNC(=O)c2ccc(S(=O)(=O)N(C)C)cc2)c(C)o1,.,.,.,.,.
O=C(O)CCC(=O)N1N=C(c2c(-c3ccccc3)c3cc(Cl)ccc3[nH]c2=O)CC1c1cccs1 (centres undefined),.,.,.,.,.
CSc1nc(SCCO)c2sc3nc(-c4ccco4)c4c(c3c2n1)CC(C)(C)OC4,.,22,/,.,/
O=C(CNC(=O)c1ccccc1)NCCO,.,.,.,.,.
Cc1cc2nnc(SCC(=O)N3CCCCCC3)n2c(N)n1,.,.,.,.,.
O=C(NC(CO)C(O)c1ccc([N+](=O)[O-])cc1)C(Cl)Cl (centres undefined),.,.,.,.,.
CCCCC[n+]1ccn(-c2nc3ccccc3nc2[N-]S(=O)(=O)c2ccc(C)cc2)c1,.,.,.,.,.
Cc1oc2cc(O)ccc2c(=O)c1Oc1ccc2ccccc2c1,.,.,.,.,37
O=Cc1[nH]c2ccccc2c1N(C(=O)CCl)c1ccc([N+](=O)[O-])cc1,.,.,.,.,73
O=C(CCc1ccccc1)N=C1SC2CS(=O)(=O)CC2N1c1ccc(F)cc1 (centres undefined),.,.,.,/,.
O=C(NCCN1CCCCC1)c1ccc(=O)oc1,.,.,.,.,.
SMILES,SIAE inh,PRMT1 FP inh,PAD4 inh,RBBP9 inh,GSTO1 inh
CC(C)(C)OC(=O)NCCCC1=CC2=CC(=O)C(C)(OC(=O)C3CCCC3)C(=O)C2=CO1 (centres undefined),/,/,26,/,.
COc1ccc(S(=O)(=O)N2CCCN(CC(=O)Nc3ccc(OC)c(Cl)c3)CC2)cc1,.,.,.,.,36
O=C(NC1=NCCS1)c1cccc(NC(=O)c2ccco2)c1,.,.,.,.,.
CC(=O)Nc1cc(OC(C)=O)c2nonc2c1OC(C)=O,.,59,83,.,89
CCOCCCNC(=O)C(c1ccc(Cl)cc1)N1CCN(C(=O)c2ccco2)CC1 (centres undefined),.,.,.,.,.
COC(=O)CC1OCC=C2CN3CCC45C6=CC(=O)C(=O)C([N+](=O)[O-])=C6NC4C1C2CC35 (centres undefined),.,30,/,/,/
CCN(CC)C(=O)C(=O)N/N=C/c1ccc(Cl)cc1Cl,.,.,.,.,.
CN(C)c1ccc(NS(=O)(=O)c2cc(Cl)ccc2Cl)cc1,.,.,.,.,.
COc1cc(NCc2ccccc2O)c2ncccc2c1,.,.,/,.,/
Cc1ccc(CNc2ncnc3ccc(-c4ccc(CO)o4)cc23)o1,.,25,/,/,/
Cc1ccc(NCc2nnc(SCC(=O)c3ccccc3)n2Cc2ccco2)c(C)c1,.,24,.,.,.
O=C(CNC(=O)c1ccc(Br)cc1)NCC(=O)OCC(=O)c1ccc([N+](=O)[O-])cc1,.,23,.,.,.
O=C(NCCCc1ccccc1)c1cccc(NC(=O)C2CCC2)c1,.,.,/,/,/
O=C(C(Cl)Cl)N1CCN(Cc2ccccc2)CC1,.,.,.,.,35
CC1=CC(C)(C)N(C(=O)CN2C(=O)c3ccccc3C2=O)c2ccccc21,.,.,.,.,.
O=[N+]([O-])c1ccccc1/C=C/C1Nc2cccc3cccc(c23)N1,.,21,/,/,/
N#CC1=C(N)Oc2cc(N)ccc2C1c1ccc(F)cc1F (centres undefined),.,24,.,/,.
O=C1NCCN1c1ncc([N+](=O)[O-])s1,.,.,.,/,.
Cc1ccc(C(=O)O)cc1N1C(=O)c2cccc3c([N+](=O)[O-])ccc(c23)C1=O,.,22,.,/,.
O=C(c1nnsc1S(=O)(=O)c1ccc(Cl)cc1)N1CCOCC1,.,.,/,.,/
CC1CN(C(=O)COC(=O)c2cc(S(N)(=O)=O)c(Cl)cc2Cl)CC(C)O1 (centres undefined),.,.,.,/,.
Cc1cc(C(=O)N2CCN(S(C)(=O)=O)CC2)sc1-c1ccccc1,.,.,.,.,.
CCc1nc(C)ccc1OCC(=O)NCCCN(C)C,20,.,.,.,.
O=C1c2ccccc2-c2onc3ccc(NCCCn4ccnc4)c1c23,/,/,106,.,105
COc1cc(/C=N/Nc2nc3c(c(=O)n(C)c(=O)n3C)n2Cc2ccccc2)ccc1OC(=O)c1ccco1,21,.,.,.,.
SMILES,SIAE inh,PRMT1 FP inh,PAD4 inh,RBBP9 inh,GSTO1 inh
CC(C)(C)OC(=O)NCCCCC1=CC2=CC(=O)C(C)(OC(=O)c3ccco3)C(=O)C2=CO1 (centres undefined),/,/,.,/,41
CC(=O)c1cnc(-c2ccccn2)s1,.,22,.,.,.
CCc1c(C#N)c(=O)[nH]c(=O)n1-c1ccccc1,.,.,.,/,.
O=[N+]([O-])c1cc(O)c2ncccc2c1,.,.,.,.,37
CCOc1cc(/C=N/NC(=O)c2ccc(=O)n(C)c2)ccc1O,.,.,.,.,.
COc1ccccc1NS(=O)(=O)c1cc(N)ccc1N1CCCC1,.,.,.,/,/
CC(C)c1onc(C(=O)NC2CCCCC2)c1[N+](=O)[O-],.,.,.,.,37
CCOc1cc(C)c(S(=O)(=O)NC2CC(C)(C)NC(C)(C)C2)cc1C,.,.,.,.,37
O=C(Nc1cccc([N+](=O)[O-])c1)N1CCCCCC1,.,.,.,/,.
